For data set [1], the system named is Mycobacterium tuberculosis. Description: Antimycobacterial activity against Mycobacterium tuberculosis H37Rv incubated for 7 days by rapid direct susceptibility test. Type of data set: functional. As to conditions: 168 h. A digest of the protocol:
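Two-fold compound dilutions were mixed with MTB suspension containing 4×10 -3 mg cells per well and incubated at 37 °C in a wet box. MIC was read from the quantity and state of cells in each well under a continuous visual high-magnification system and was re-determined 7 days later.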

Data set [2] is described as follows: Cytotoxicity against African green monkey Vero cells incubated for 72 hrs by MTT assay. In kind it is cell-based. As to conditions: chlorocebus sabaeus. A digest of the protocol:
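Compounds were dissolved in DMSO and tested at 128 to 4 μg/mL. VERO cells were grown in MEM with Earle's salts plus 10% FBS at 37 °C, 5% CO2, seeded at 1×10^4 cells/well and allowed to recover 24 h. Cells were then exposed to compound or drug-free medium for 72 h. Viability was read by MTT, and CC50 was calculated by Bliss analysis.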
In general terms: Tetrazolium dyes change colour on reduction, which living cells bring about.

Data set [3] is described as follows: Selectivity index, ratio of CC50 for African green monkey Vero cells to MIC for Mycobacterium tuberculosis H37Rv. As to conditions: read-out: Selectivity Index. In kind it is toxicity.
Data set [4] addresses DNA gyrase subunit A/DNA gyrase subunit B (Mycobacterium tuberculosis (strain ATCC 25618 / H37Rv), UniProt P9WG45+P9WG47). In words: Inhibition of Mycobacterium tuberculosis DNA gyrase. Type of data set: protein-complex assay.
The nature of data set [5]: Half life in SPF ICR mouse at 100 mg/kg, sc. In kind it is ADME, organism-based. As to conditions: in vivo.
The nature of data set [6]: Cmax in SPF ICR mouse at 100 mg/kg, sc. In kind it is ADME, organism-based. Further details: dose 100 mg/kg, route subcutaneous. As to conditions: in vivo. The method in brief:
(§1)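 Female SPF ICR mice (20-25 g) dosed once at 100 mg/kg by subcutaneous injection. Plasma concentration-time data were collected. Cmax, Tmax, t1/2 and AUC0-inf were taken directly from the experimental data.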

A short description of data set [7]: Tmax in SPF ICR mouse at 100 mg/kg, sc. Type of data set: ADME, organism-based. As to conditions: in vivo. The method in brief: as §1
Data set [8] has as its system CHO. Description: Cytotoxicity against CHO cells assessed as slight change in cell viability at 128 to 4 ug/ml. In kind it is cell-based, Cricetulus griseus. As to conditions: chinese hamster.
Data set [9] is described as follows: AUC (0 to infinity) in SPF ICR mouse at 100 mg/kg, sc. In kind it is ADME, organism-based. Further details: dose 100 mg/kg, route subcutaneous, time infinity. As to conditions: in vivo. The method in brief:
as §1

≈ marks a conversion by molar mass, not a printed value. A value given as a limit tells only on which side of the number the result lay.

This is an account of results in ChEMBL document CHEMBL4364323, “Synthesis and biological evaluation of moxifloxacin-acetyl-1,2,3-1H-triazole-methylene-isatin hybrids as potential anti-tubercular agents against both drug-susceptible and drug-resistant Mycobacterium tuberculosis strains” (Eur J Med Chem, 2019).

DNA gyrase subunit A/DNA gyrase subunit B, sequence (P9WG45 whole entry): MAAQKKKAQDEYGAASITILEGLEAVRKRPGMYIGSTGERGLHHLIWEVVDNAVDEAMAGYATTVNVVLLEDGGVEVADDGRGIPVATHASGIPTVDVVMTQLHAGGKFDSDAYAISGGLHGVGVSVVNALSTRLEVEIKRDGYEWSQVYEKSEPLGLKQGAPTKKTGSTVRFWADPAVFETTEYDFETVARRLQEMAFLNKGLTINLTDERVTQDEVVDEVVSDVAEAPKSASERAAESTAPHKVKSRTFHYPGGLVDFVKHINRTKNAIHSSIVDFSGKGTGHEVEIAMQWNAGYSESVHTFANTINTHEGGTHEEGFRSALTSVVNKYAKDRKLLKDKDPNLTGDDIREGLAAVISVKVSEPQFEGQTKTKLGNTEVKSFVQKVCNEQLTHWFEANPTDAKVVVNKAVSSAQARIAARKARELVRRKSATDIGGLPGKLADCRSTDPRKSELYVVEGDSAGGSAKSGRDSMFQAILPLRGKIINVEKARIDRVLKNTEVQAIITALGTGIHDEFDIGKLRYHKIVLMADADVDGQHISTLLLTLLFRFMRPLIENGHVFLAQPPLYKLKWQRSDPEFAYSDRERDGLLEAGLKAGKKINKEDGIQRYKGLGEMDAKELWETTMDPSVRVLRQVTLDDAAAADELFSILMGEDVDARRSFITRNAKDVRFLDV
DNA gyrase subunit A/DNA gyrase subunit B, sequence (P9WG47 whole entry): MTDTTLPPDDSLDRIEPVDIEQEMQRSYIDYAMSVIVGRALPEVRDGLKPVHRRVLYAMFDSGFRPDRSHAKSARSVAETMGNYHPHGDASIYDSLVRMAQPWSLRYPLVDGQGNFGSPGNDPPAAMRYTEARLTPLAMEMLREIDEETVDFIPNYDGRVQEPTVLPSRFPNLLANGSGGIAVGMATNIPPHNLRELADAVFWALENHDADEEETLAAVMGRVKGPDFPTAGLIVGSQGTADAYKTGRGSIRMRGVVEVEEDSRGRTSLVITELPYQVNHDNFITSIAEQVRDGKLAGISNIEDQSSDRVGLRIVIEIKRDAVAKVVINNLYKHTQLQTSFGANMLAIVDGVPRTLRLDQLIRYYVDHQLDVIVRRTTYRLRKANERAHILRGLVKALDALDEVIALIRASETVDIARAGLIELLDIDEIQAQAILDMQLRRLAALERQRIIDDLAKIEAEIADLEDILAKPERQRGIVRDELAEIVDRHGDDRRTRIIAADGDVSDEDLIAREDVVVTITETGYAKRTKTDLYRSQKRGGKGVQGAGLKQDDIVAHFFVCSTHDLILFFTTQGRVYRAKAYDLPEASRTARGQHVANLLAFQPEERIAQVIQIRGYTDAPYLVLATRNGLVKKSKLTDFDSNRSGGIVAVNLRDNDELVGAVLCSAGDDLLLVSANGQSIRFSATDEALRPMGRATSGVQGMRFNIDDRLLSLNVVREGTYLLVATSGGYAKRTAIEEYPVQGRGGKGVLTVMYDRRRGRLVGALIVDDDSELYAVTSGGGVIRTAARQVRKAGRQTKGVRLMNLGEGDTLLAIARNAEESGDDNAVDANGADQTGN

For `COc1c(N2C[C@H]3CCCN(C(=O)Cn4cc(CN5C(=O)/C(=N/NC(N)=S)c6cccc(F)c65)nn4)[C@H]3C2)c(F)cc2c(=O)c(C(=O)O)cn(C3CC3)c12`, the MIC in data set [1] was 8 µg/mL (≈ 10.5 µM). Besides, the CC50 at 72 h in [2] came to 8 µg/mL (≈ 10.5 µM). Moreover, the selectivity ratio in data set [3] came out at 1.
As for `COc1c(N2CCNC(C)C2)c(F)cc2c(=O)c(C(=O)O)cn(C3CC3)c12` (centres undefined) [GATIFLOXACIN], in data set [1], 0.5 µg/mL (≈ 1.33 µM) was the least that counted as inhibitory (MIC). In addition, it took 64 µg/mL (≈ 170 µM) to reach half-maximal cytotoxicity in data set [2] (CC50 at 72 h). In [4], the IC50 was 13.3 µM. Besides, the selectivity ratio in [3] came to 128.
Compound `NNC(=O)c1ccncc1` [ISONIAZID] gave an MIC in [1] of 0.12 µg/mL (≈ 0.875 µM). Also, the selectivity ratio in data set [3] was found to be 1024.
Compound `COc1c(N2C[C@H]3CCCN(C(=O)Cn4cc(CN5C(=O)/C(=N/O)c6cccc(F)c65)nn4)[C@H]3C2)c(F)cc2c(=O)c(C(=O)O)cn(C3CC3)c12` showed an MIC in [1] of 16 µg/mL (≈ 22.8 µM). In [2], the CC50 at 72 h was 16 µg/mL (≈ 22.8 µM). The selectivity ratio in [3] is 1.
For the compound `COc1c(N2C[C@H]3CCCN(C(=O)Cn4cc(CN5C(=O)C(=O)c6cccc(F)c65)nn4)[C@H]3C2)c(F)cc2c(=O)c(C(=O)O)cn(C3CC3)c12`, in [1], the MIC amounted to 8 µg/mL (≈ 11.6 µM). In [2], this compound returned a CC50 at 72 h of 32 µg/mL (≈ 46.5 µM). Further, the selectivity ratio in data set [3] amounted to 4.
With `COc1c(N2C[C@H]3CCCN(C(=O)Cn4cc(CN5C(=O)/C(=N/O)c6cc(F)ccc65)nn4)[C@H]3C2)c(F)cc2c(=O)c(C(=O)O)cn(C3CC3)c12`, it took 2 µg/mL (≈ 2.85 µM) to inhibit growth in data set [1] (MIC). Further, in data set [2], the CC50 at 72 h was found to be 16 µg/mL (≈ 22.8 µM). In addition, the selectivity ratio in data set [3] was found to be 8.
With `CO/N=C1/C(=O)N(Cc2cn(CC(=O)N3CCC[C@@H]4CN(c5c(F)cc6c(=O)c(C(=O)O)cn(C7CC7)c6c5OC)C[C@@H]43)nn2)c2ccc(C)cc21`, in [1], it took 4 µg/mL (≈ 5.61 µM) to inhibit growth (MIC). The midpoint of cytotoxicity in data set [2], the CC50 at 72 h, lay at 64 µg/mL (≈ 89.8 µM). In addition, in [3], the selectivity ratio was found to be 16.
Compound `COc1c(N2C[C@H]3CCCN(C(=O)Cn4cc(CN5C(=O)C(=O)c6ccccc65)nn4)[C@H]3C2)c(F)cc2c(=O)c(C(=O)O)cn(C3CC3)c12` displayed an MIC in data set [1] of 0.25 µg/mL (≈ 0.373 µM). Moreover, in [2], the CC50 at 72 h amounted to 32 µg/mL (≈ 47.8 µM). In addition, the IC50 in data set [4] is 5.97 µM. Besides, the selectivity ratio in data set [3] was 128.
`COc1c(N2C[C@H]3CCCN(C(=O)Cn4cc(CN5C(=O)/C(=N/NC(N)=S)c6ccccc65)nn4)[C@H]3C2)c(F)cc2c(=O)c(C(=O)O)cn(C3CC3)c12` yielded an MIC in [1] of 0.12 µg/mL (≈ 0.162 µM). Also, the half-life in data set [5] is 258 min. For the same compound, the Cmax in data set [6] is 1400 ng/mL. Moreover, the Tmax in data set [7] is 52 min. Also, in data set [8], the Activity result is on record as “Toxic”. In data set [2], this compound came in with a CC50 at 72 h of 16 µg/mL (≈ 21.5 µM). In data set [9], this compound showed an AUC(0-inf) of 3270 ng·h/mL. For the same compound, in data set [4], the IC50 is 6.73 µM. Further, the selectivity ratio in data set [3] was 128.
Compound `CO/N=C1/C(=O)N(Cc2cn(CC(=O)N3CCC[C@@H]4CN(c5c(F)cc6c(=O)c(C(=O)O)cn(C7CC7)c6c5OC)C[C@@H]43)nn2)c2ccccc21` returned an MIC in data set [1] of 0.5 µg/mL (≈ 0.716 µM). In addition, in data set [5], the half-life is 186 min. The peak level in data set [6] (Cmax) was 3250 ng/mL. Further, the Tmax in data set [7] was 39 min. In addition, the Activity result in data set [8] is listed as “Toxic”. The compound also returned a CC50 at 72 h in [2] of 128 µg/mL (≈ 183 µM). The same compound came in with an AUC(0-inf) in [9] of 6440 ng·h/mL. Moreover, half-maximal inhibition in data set [4] (IC50) was put at 8.59 µM. For the same compound, the selectivity ratio in data set [3] is 256.
The compound `COc1c(N2C[C@H]3CCCN(C(=O)Cn4cc(CN5C(=O)/C(=N/O)c6ccccc65)nn4)[C@H]3C2)c(F)cc2c(=O)c(C(=O)O)cn(C3CC3)c12` showed a minimum inhibitory concentration (MIC) in data set [1] of 1 µg/mL (≈ 1.46 µM). Moreover, in data set [2], the CC50 at 72 h is 32 µg/mL (≈ 46.7 µM). Further, the selectivity ratio in data set [3] was determined as 32.
In data set [1], `CO[C@H]1/C=C/O[C@@]2(C)Oc3c(C)c(O)c4c(O)c(c(/C=N/N5CCN(C)CC5)c(O)c4c3C2=O)NC(=O)/C(C)=C\C=C\[C@H](C)[C@H](O)[C@@H](C)[C@@H](O)[C@@H](C)[C@H](OC(C)=O)[C@@H]1C` [RIFAMPIN] returned an MIC of 0.06 µg/mL (≈ 0.0729 µM). In data set [2], the CC50 at 72 h is > 128 µg/mL. Besides, in data set [3], the selectivity ratio was > 512.
Take `COc1c(N2C[C@H]3CCCN(C(=O)Cn4cc(CN5C(=O)C(=O)c6cc(F)ccc65)nn4)[C@H]3C2)c(F)cc2c(=O)c(C(=O)O)cn(C3CC3)c12`: in data set [1], the MIC was 1 µg/mL (≈ 1.45 µM). Further, the CC50 at 72 h in data set [2] is 16 µg/mL (≈ 23.3 µM). For the same compound, in data set [3], the selectivity ratio worked out at 16.
The corresponding values for `COc1c(N2C[C@H]3CCCN(C(=O)Cn4cc(CN5C(=O)C(=O)c6cc(C)ccc65)nn4)[C@H]3C2)c(F)cc2c(=O)c(C(=O)O)cn(C3CC3)c12` are 2 µg/mL (≈ 2.93 µM), 64 µg/mL (≈ 93.6 µM) and 32.
Regarding `COc1c(N2C[C@@H]3CCCN[C@@H]3C2)c(F)cc2c(=O)c(C(=O)O)cn(C3CC3)c12` [MOXIFLOXACIN], it took 0.12 µg/mL (≈ 0.299 µM) to inhibit growth in [1] (MIC). This compound also came in with a Cmax in data set [6] of 10800 ng/mL. Besides, in data set [7], the Tmax is 27 min. In [9], the AUC(0-inf) is 19200 ng·h/mL.
With `CO/N=C1/C(=O)N(Cc2cn(CC(=O)N3CCC[C@@H]4CN(c5c(F)cc6c(=O)c(C(=O)O)cn(C7CC7)c6c5OC)C[C@@H]43)nn2)c2c(F)cccc21`, the MIC in data set [1] is 16 µg/mL (≈ 22.3 µM). The compound further had a CC50 at 72 h in [2] of 16 µg/mL (≈ 22.3 µM). In addition, in data set [3], the selectivity ratio was 1.
In the case of `CO/N=C1/C(=O)N(Cc2cn(CC(=O)N3CCC[C@@H]4CN(c5c(F)cc6c(=O)c(C(=O)O)cn(C7CC7)c6c5OC)C[C@@H]43)nn2)c2ccc(F)cc21`, the MIC in [1] was determined as 1 µg/mL (≈ 1.4 µM). In [2], this compound returned a CC50 at 72 h of 32 µg/mL (≈ 44.6 µM). Besides, the selectivity ratio in [3] stood at 32.
With `COc1c(N2C[C@H]3CCCN(C(=O)Cn4cc(CN5C(=O)/C(=N/NC(N)=S)c6cc(F)ccc65)nn4)[C@H]3C2)c(F)cc2c(=O)c(C(=O)O)cn(C3CC3)c12`, inhibition of growth in [1] (MIC) required 0.25 µg/mL (≈ 0.329 µM). It took 8 µg/mL (≈ 10.5 µM) to reach half-maximal cytotoxicity in data set [2] (CC50 at 72 h). The same compound gave an IC50 in data set [4] of 10.5 µM. Besides, the selectivity ratio in data set [3] turned out to be 32.

As usually defined, the MIC is the smallest concentration in the dilution series that meets the test's criterion for growth inhibition. By CC50 is commonly meant the concentration at which the toxic effect on the cells reaches its halfway point. One may read the IC50 as the point on the concentration scale where inhibition reaches its midpoint. For orientation: half-life means how long it takes for the measured level to halve. One may read the Cmax as the highest concentration seen after dosing. A word on the Tmax: it is the time at which the peak concentration occurs. A word on the AUC(0-inf): it is the area under the concentration-time curve extrapolated to infinity.
